The pIC50 is the negative decadic logarithm of the IC50, by convention in mol/L.

19 compounds from ChEMBL document CHEMBL3297672, “Ingol-type diterpenes from Euphorbia antiquorum with mouse 11β-hydroxysteroid dehydrogenase type 1 inhibition activity” (J Nat Prod, 2014) can be followed below.

The subject of test [1] is HL-60. Put plainly: Cytotoxicity against human HL60 cells. In kind it is functional, cell-based. The gist of the method:
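Cytotoxicity against HL-60 cells was read out by the MTT method, following a previously reported protocol.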

Test [2] deals with A549. Put plainly: Cytotoxicity against human A549 cells. It is filed as functional, cell-based.
In test [3] the target is T1, Tyrosine-protein phosphatase non-receptor type 1 (Homo sapiens, UniProt P18031).
T1 sequence (P18031 whole entry): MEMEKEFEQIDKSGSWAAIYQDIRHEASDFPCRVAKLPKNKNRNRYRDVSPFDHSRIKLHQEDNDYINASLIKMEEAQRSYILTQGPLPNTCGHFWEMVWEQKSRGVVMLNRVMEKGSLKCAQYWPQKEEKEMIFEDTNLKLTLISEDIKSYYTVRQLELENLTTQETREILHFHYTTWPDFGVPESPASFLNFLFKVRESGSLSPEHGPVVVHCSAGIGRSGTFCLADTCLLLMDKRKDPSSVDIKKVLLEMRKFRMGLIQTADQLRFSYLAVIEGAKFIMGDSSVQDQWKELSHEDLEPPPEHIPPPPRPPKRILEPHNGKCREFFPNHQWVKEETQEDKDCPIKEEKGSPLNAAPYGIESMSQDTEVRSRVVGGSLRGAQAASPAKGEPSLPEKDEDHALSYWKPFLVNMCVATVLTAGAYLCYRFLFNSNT
Put plainly: Inhibition of PTP1B (unknown origin).

Test [4] concerns the target 11-beta-hydroxysteroid dehydrogenase 1 (Homo sapiens) (UniProt P28845). As to the kind of experiment: Inhibition of human 11beta-HSD1 expressed in HEK293 cells assessed as inhibition of [3H]cortisone to [3H]cortisol conversion by SPA. It is filed as cell-based. The gist of the method: (§1)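 Scintillation proximity assay against human or mouse 11β-HSD1 enzyme activity, using microsomes containing the enzyme. Glycyrrhetinic acid was the positive control.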

In test [5] the target is 11-beta-hydroxysteroid dehydrogenase 1 (Mus musculus, UniProt P50172). Put plainly: Inhibition of mouse 11beta-HSD1 expressed in HEK293 cells assessed as inhibition of [3H]cortisone to [3H]cortisol conversion by SPA. It is filed as cell-based. The gist of the method: as §1

pIC50: −log10 of the molar value. Active and inactive are the calls of the source. The calls are words filed in the database; no cut-off is given here.

11-beta-hydroxysteroid dehydrogenase 1 (Homo sapiens), sequence (P28845 whole entry, looked up): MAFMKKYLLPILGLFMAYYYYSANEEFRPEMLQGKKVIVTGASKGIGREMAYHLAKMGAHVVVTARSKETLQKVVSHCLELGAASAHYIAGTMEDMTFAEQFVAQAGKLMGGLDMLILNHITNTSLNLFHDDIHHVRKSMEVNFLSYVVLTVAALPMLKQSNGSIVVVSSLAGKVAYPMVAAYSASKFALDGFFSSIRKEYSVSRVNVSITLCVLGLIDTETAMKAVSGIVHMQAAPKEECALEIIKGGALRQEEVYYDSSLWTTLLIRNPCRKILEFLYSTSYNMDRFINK
11-beta-hydroxysteroid dehydrogenase 1, sequence (P50172 whole entry): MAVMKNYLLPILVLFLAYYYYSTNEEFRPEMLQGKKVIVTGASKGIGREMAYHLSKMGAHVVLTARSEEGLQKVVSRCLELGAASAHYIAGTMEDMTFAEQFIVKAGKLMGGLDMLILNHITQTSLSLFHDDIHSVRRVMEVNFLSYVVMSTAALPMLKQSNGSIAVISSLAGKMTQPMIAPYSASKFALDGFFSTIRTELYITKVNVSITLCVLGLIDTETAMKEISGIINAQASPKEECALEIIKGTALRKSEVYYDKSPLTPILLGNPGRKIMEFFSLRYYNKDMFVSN

Turning to `C/C=C(/C)C(=O)O[C@@H]1/C(C)=C/[C@@]23O[C@@]2(C[C@H](C)[C@@H]3OC(C)=O)C(=O)[C@H](C)[C@H](OC(C)=O)[C@@H]2[C@H]([C@H]1OC)C2(C)C`, the negative-log IC50 (pIC50) in test [1], in test [2] and in test [3] was less than 5.00 each time. Further, the inhibition entry in test [4] was “inactive”.

With `CCC(C)C(=O)O[C@@H]1[C@H]2[C@@H]([C@@H](OC(C)=O)[C@@H](C)C(=O)[C@@]34C[C@@H](C)[C@@H](OC(C)=O)[C@]3(/C=C(\C)[C@H]1O)O4)C2(C)C` (some centres not stated), the pIC50 in test [1], in test [2] and in test [3] was less than 5.00 each time. Further, the inhibition entry in test [4] is “inactive”.

With `C/C=C(/C)C(=O)O[C@@H]1/C(C)=C/[C@@]23O[C@@]2(C[C@@H](C)[C@H]3O)C(=O)[C@H](C)[C@H](OC(C)=O)[C@@H]2[C@H]([C@H]1OC)C2(C)C`, the pIC50 in test [1], in test [2] and in test [3] was less than 5.00 in each case. The inhibition entry in test [4] is “inactive”.

As to `CO[C@@H]1[C@H]2[C@@H]([C@@H](OC(C)=O)[C@@H](C)C(=O)[C@@]34C[C@H](C)[C@H](O)[C@]3(/C=C(\C)[C@H]1OC(=O)c1ccccc1)O4)C2(C)C`, the negative logarithm of the IC50 (pIC50) in test [1], in test [2] and in test [3] was less than 5.00 throughout. Further, the inhibition entry in test [4] is “inactive”.

On to `CO[C@@H]1[C@H]2[C@@H]([C@@H](OC(C)=O)[C@@H](C)C(=O)[C@@]34C[C@H](C)[C@H](OC(C)=O)[C@]3(/C=C(\CO)[C@H]1OC(=O)c1ccccc1)O4)C2(C)C`, for which the negative-log IC50 (pIC50) in test [1], in test [2] and in test [3] was less than 5.00 in each case.

With `C/C=C(/C)C(=O)O[C@@H]1/C(C)=C/[C@@]23O[C@@]2(C[C@@H](C)[C@H]3O)C(=O)[C@H](C)[C@H](O)[C@@H]2[C@H]([C@H]1OC)C2(C)C`, the pIC50 in test [1] and in test [3] was less than 5.00 in each case.

`CCC(C)C(=O)O[C@@H]1[C@H]2[C@@H]([C@@H](OC(C)=O)[C@@H](C)C(=O)[C@@]34C[C@H](C)[C@H](OC(C)=O)[C@]3(/C=C(\C)[C@H]1O)O4)C2(C)C` (some centres not stated): the negative-log IC50 (pIC50) in test [1], in test [2] and in test [3] was less than 5.00 throughout. Moreover, the inhibition result in test [4] was “inactive”.

Turning to `CO[C@@H]1[C@H]2[C@@H]([C@@H](OC(C)=O)[C@@H](C)C(=O)[C@@]34C[C@H](C)[C@H](OC(C)=O)[C@]3(/C=C(\C)[C@H]1OC(=O)[C@@]1(C)O[C@@H]1C)O4)C2(C)C`, the pIC50 in test [1], in test [2] and in test [3] was less than 5.00 throughout.

As for `C=C(C(=O)O[C@@H]1/C(C)=C/[C@@]23O[C@@]2(C[C@H](C)[C@@H]3OC(C)=O)C(=O)[C@H](C)[C@H](OC(C)=O)[C@@H]2[C@H]([C@H]1OC)C2(C)C)C(C)O` (some centres not stated), the pIC50 in test [1], in test [2] and in test [3] was less than 5.00 in each case. Besides, the inhibition entry in test [4] was “inactive”.

Consider `CCC(C)C(=O)O[C@@H]1[C@H]2[C@@H]([C@@H](OC(C)=O)[C@@H](C)C(=O)[C@@]34C[C@H](C)[C@H](O)[C@]3(/C=C(\C)[C@H]1OC(C)=O)O4)C2(C)C` (some centres not stated), for which the pIC50 in test [1] was less than 5.00; in test [2], less than 5.00; in test [3] it was less than 5.00; in test [5], 5.19. For the same compound, the inhibition entry in test [4] is “inactive”.

As to `C/C=C(/C)C(=O)O[C@@H]1/C(C)=C/[C@@]23O[C@@]2(C[C@H](C)[C@@H]3O)C(=O)[C@H](C)[C@H](O)[C@@H]2[C@H]([C@H]1OC)C2(C)C`, the pIC50 in test [1], in test [2] and in test [3] was less than 5.00 in each case.

With `C/C=C(/C)C(=O)O[C@@H]1/C(C)=C/[C@@]23O[C@@]2(C[C@H](C)[C@@H]3O)C(=O)[C@H](C)[C@H](OC(C)=O)[C@@H]2[C@H]([C@H]1OC)C2(C)C`, the negative-log IC50 (pIC50) in test [1], in test [2] and in test [3] was less than 5.00 each time. Besides, the inhibition result in test [4] is “inactive”.

`C/C=C(\C)C(=O)O[C@@H]1/C(C)=C/[C@@]23O[C@@]2(C[C@H](C)[C@@H]3OC(C)=O)C(=O)[C@H](C)[C@H](OC(C)=O)[C@@H]2[C@H]([C@H]1OC(C)=O)C2(C)C`: the pIC50 in test [1], in test [2] and in test [3] was less than 5.00 each time. Moreover, the inhibition entry in test [4] was “inactive”.

In the case of `CC(=O)O[C@@H]1[C@@H]2[C@H]([C@@H](OC(=O)c3cccnc3)[C@H](OC(=O)c3ccccc3)/C(C)=C/[C@@]34O[C@@]3(C[C@H](C)[C@@H]4OC(C)=O)C(=O)[C@@H]1C)C2(C)C`, the pIC50 in test [1] was less than 5.00; in test [2] it was less than 5.00; in test [3], less than 5.00; in test [5] it was 6.39. Moreover, the inhibition result in test [4] was “inactive”.

Turning to `C/C=C(/C)C(=O)O[C@@H]1/C(C=O)=C/[C@@]23O[C@@]2(C[C@H](C)[C@@H]3OC(C)=O)C(=O)[C@H](C)[C@H](OC(C)=O)[C@@H]2[C@H]([C@H]1OC)C2(C)C`, the pIC50 in test [1], in test [2] and in test [3] was less than 5.00 throughout.

Take `C/C=C(/C)C(=O)O[C@@H]1/C(CO)=C/[C@@]23O[C@@]2(C[C@H](C)[C@@H]3OC(C)=O)C(=O)[C@H](C)[C@H](OC(C)=O)[C@@H]2[C@H]([C@H]1OC)C2(C)C`: the pIC50 in test [1] was less than 5.00; in test [2] it was less than 5.00; in test [3] it was less than 5.00; in test [5], 4.92. In test [4], the inhibition result is “inactive”.

In the case of `CO[C@@H]1[C@H]2[C@@H]([C@@H](OC(C)=O)[C@@H](C)C(=O)[C@@]34C[C@H](C)[C@H](OC(C)=O)[C@]3(/C=C(\C)[C@H]1OC(=O)[C@]1(C)O[C@@H]1C)O4)C2(C)C`, the pIC50 in test [1], in test [2] and in test [3] was less than 5.00 in each case. In addition, the inhibition result in test [4] was “inactive”.

With `CC(=O)O[C@H]1[C@@H](C)C[C@@]23O[C@@]12/C=C(\C)[C@@H](O)[C@H](OC(=O)c1ccccc1)[C@H]1[C@@H]([C@@H](O)[C@@H](C)C3=O)C1(C)C`, the pIC50 in test [1], in test [2] and in test [3] was less than 5.00 each time. For the same compound, in test [4], the inhibition entry was “inactive”.

As for `CO[C@@H]1[C@H]2[C@@H]([C@@H](O)[C@@H](C)C(=O)[C@@]34C[C@H](C)[C@H](OC(C)=O)[C@]3(/C=C(\C)[C@H]1OC(=O)c1ccccc1)O4)C2(C)C`, the pIC50 in test [1], in test [2] and in test [3] was less than 5.00 each time.
